This note sets out measurements from ChEMBL document CHEMBL1649117, “GRL-02031, a novel nonpeptidic protease inhibitor (PI) containing a stereochemically defined fused cyclopentanyltetrahydrofuran potent against multi-PI-resistant human immunodeficiency virus type 1 in vitro” (Antimicrob Agents Chemother, 2009).

For assay [1], the system named is Human immunodeficiency virus 1. As to the kind of experiment: Antiviral activity against HIV1 NL4-3 harboring L10I/G48V/I54V/L90M amino acid substitution in protease encoding region infected in human MT4 cells assessed as inhibition of p24 Gag protein production selected at 5 uM of saquinavir by ELISA. The assay is classed as functional, organism-based. As to conditions: Human immunodeficiency virus 1, NL4-3, MT4. In outline: (§1)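 HIV-1NL4-3 (500 TCID50s) was passaged in MT-4 cells, starting at 0.01–0.03 µM PI and raising the drug generally two- to threefold as virus propagated. Cell-free passage used day-7 supernatants. Variants were then tested in MT-4 cells (10^5/ml) with 100 TCID50s, with or without drug, at 37°C. Day-7 p24 Gag was read by chemiluminescent immunoassay; EC50 vs drug-free control; triplicate.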
In general terms: In an ELISA, binding on a coated surface is turned into a signal by an enzyme label.

The subject of assay [2] is Human immunodeficiency virus 1. Kind of assay: Ratio of EC50 for HIV1 NL4-3 harboring L23I/K43I/M46I/I50L/G51A/A71V amino acid substitution in protease encoding region to EC50 for HIV1 NL4-3. The class given is functional. In outline:
(§2)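 MT-4 cells (10^5/ml) infected with 100 TCID50s of PI-selected HIV-1NL4-3 variants or the parental strain, with or without serial drug concentrations, at 37°C. Day 7 supernatant p24 Gag measured by chemiluminescent enzyme immunoassay. […] Triplicate. Ratio is variant EC50 over wild-type EC50.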

In assay [3] the test system is Human immunodeficiency virus 1. Kind of assay: Antiviral activity against HIV1 NL4-3 harboring L10F/M46I/I54V/V82A amino acid substitution in protease encoding region infected in human MT4 cells assessed as inhibition of p24 Gag protein production selected at 1 uM of Lopinavir by ELISA. The class given is functional, organism-based. As to conditions: Human immunodeficiency virus 1, NL4-3, MT4. In outline: (§3)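 Cell-free passage used day-7 supernatants. Variants were then tested in MT-4 cells (10^5/ml) with 100 TCID50s, with or without drug, at 37°C. Day-7 p24 Gag was read by chemiluminescent immunoassay; EC50 vs drug-free control; triplicate.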

Assay [4] concerns Human immunodeficiency virus 1. As to the kind of experiment: Ratio of EC50 for HIV1 NL4-3 harboring L10F/D30N/K45I/A71V/T74S amino acid substitution in protease encoding region to EC50 for HIV1 NL4-3. The class given is functional.
Assay [5] concerns Human immunodeficiency virus 1. As to the kind of experiment: Antiviral activity against HIV1 NL4-3 harboring M46I/V82F/I84V amino acid substitution in protease encoding region infected in human MT4 cells assessed as inhibition of p24 Gag protein production selected at 5 uM of ritonavir by ELISA. The class given is functional, organism-based. Conditions: Human immunodeficiency virus 1, NL4-3, MT4. The method in brief: as §1

Assay [6] has as its system Human immunodeficiency virus 1. Kind of assay: Ratio of EC50 for HIV1 NL4-3 harboring L10F/L24I/M46I/L63P/A71V/G73S/V82T amino acid substitution in protease encoding region to EC50 for HIV1 NL4-3. The class given is functional. The method in brief:
as §2

The subject of assay [7] is Human immunodeficiency virus 1. As to the kind of experiment: Antiviral activity against HIV1 NL4-3 harboring L10F/L24I/M46I/L63P/A71V/G73S/V82T amino acid substitution in protease encoding region infected in human MT4 cells assessed as inhibition of p24 Gag protein production selected at 5 uM of indinavir by ELISA. The class given is functional, organism-based. As to conditions: Human immunodeficiency virus 1, NL4-3, MT4. The method in brief:
as §1

The test system of assay [8] is Human immunodeficiency virus 1. Kind of assay: Ratio of EC50 for HIV1 NL4-3 harboring L10F/M46I/I54V/V82A amino acid substitution in protease encoding region to EC50 for HIV1 NL4-3. The class given is functional. The method in brief: as §2
The test system of assay [9] is Human immunodeficiency virus 1. Kind of assay: Antiviral activity against HIV1 NL4-3 harboring L10F/V32I/M46I/I54M//A71V/I84V amino acid substitution in protease encoding region infected in human MT4 cells assessed as inhibition of p24 Gag protein production selected at 5 uM of amprenavir by ELISA. The class given is functional, organism-based. Conditions: Human immunodeficiency virus 1, NL4-3, MT4. The method in brief:
as §3

Assay [10] has as its system Human immunodeficiency virus 1. As to the kind of experiment: Ratio of EC50 for HIV1 NL4-3 harboring L10I/G48V/I54V/L90M amino acid substitution in protease encoding region to EC50 for HIV1 NL4-3. The class given is functional. The method in brief: as §2
The test system of assay [11] is Human immunodeficiency virus 1. Kind of assay: Ratio of EC50 for HIV1 NL4-3 harboring L10F/V32I/M46I/I54M//A71V/I84V amino acid substitution in protease encoding region to EC50 for HIV1 NL4-3. The class given is functional. The method in brief: as §2
Assay [12] concerns Human immunodeficiency virus 1. Kind of assay: Ratio of EC50 for HIV1 NL4-3 harboring L10F/L33F/M46I/I47V/Q58E/V82I/I84V/I85V amino acid substitution in protease encoding region to EC50 for HIV1 NL4-3. The assay is classed as functional. The method in brief:
as §2

For assay [13], the system named is Human immunodeficiency virus 1. Kind of assay: Ratio of EC50 for HIV1 NL4-3 harboring M46I/V82F/I84V amino acid substitution in protease encoding region to EC50 for HIV1 NL4-3. The assay is classed as functional. In outline:
as §2

Assay [14] relates to Human immunodeficiency virus 1. Kind of assay: Antiviral activity against HIV1 NL4-3 harboring L10F/D30N/K45I/A71V/T74S amino acid substitution in protease encoding region infected in human MT4 cells assessed as inhibition of p24 Gag protein production selected at 5 uM of nelfinavir by ELISA. The class given is functional, organism-based. Conditions: Human immunodeficiency virus 1, NL4-3, MT4. In outline: as §1

Assay [15] concerns Human immunodeficiency virus 1. As to the kind of experiment: Antiviral activity against HIV1 NL4-3 infected in human MT4 cells assessed as inhibition of p24 gag protein production by ELISA. The assay is classed as functional, organism-based. As to conditions: Human immunodeficiency virus 1, NL4-3, MT4. The method in brief:
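MT-4 cells (10^5/ml) were infected with 100 TCID50s of HIV-1 and cultured at 37°C with or without various drug concentrations. On day 7, supernatant p24 Gag was measured by automated chemiluminescent enzyme immunoassay. […] Assays were run in triplicate.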

The subject of assay [16] is Human immunodeficiency virus 1. As to the kind of experiment: Antiviral activity against HIV1 NL4-3 harboring L10F/L33F/M46I/I47V/Q58E/V82I/I84V/I85V amino acid substitution in protease encoding region infected in human MT4 cells assessed as inhibition of p24 Gag protein production selected at 5 uM of GRL-02031 by ELISA. The class given is functional, organism-based. As to conditions: Human immunodeficiency virus 1, NL4-3, MT4. The method in brief:
as §3

Assay [17] has as its system Human immunodeficiency virus 1. Kind of assay: Antiviral activity against HIV1 NL4-3 harboring L23I/K43I/M46I/I50L/G51A/A71V amino acid substitution in protease encoding region infected in human MT4 cells assessed as inhibition of p24 Gag protein production selected at 1 uM of atazanavir by ELISA. Conditions: Human immunodeficiency virus 1, NL4-3, MT4. The class given is functional, organism-based. In outline: as §1

A word on the EC50: it is the midpoint of the concentration-response curve. Consider `COC(=O)N[C@H](C(=O)N[C@@H](Cc1ccccc1)[C@@H](O)CN(Cc1ccc(-c2ccccn2)cc1)NC(=O)[C@@H](NC(=O)OC)C(C)(C)C)C(C)(C)C` [ATAZANAVIR], for which the EC50 came out at 320 nM in [1]; 41 nM in [3]; 21 nM in [5]; 63 nM in assay [7]; 3.2 nM in [9]; 24 nM in assay [14]. For the same compound, the EC50 in [15] was found to be 4.3 nM; in assay [16] it was 36 nM; in [17], 310 nM. The “Ratio EC50” value in assay [2] was determined as 72; in assay [4] it was 6; in [6], 15; in [8], 10; in assay [10], 74; in assay [11], 1. For the same compound, the results for the “Ratio EC50” value in assay [12] and in assay [13] were 8 and 5, respectively.
